Data from ChEMBL document CHEMBL4371044, “Celastrol Promotes Weight Loss in Diet-Induced Obesity by Inhibiting the Protein Tyrosine Phosphatases PTP1B and TCPTP in the Hypothalamus” (J Med Chem, 2018).
Calls of active or inactive are those of the source. No cut-off for these calls is given here.

Experiments:
[1] = target: T1, Tyrosine-protein phosphatase non-receptor type 2 (Homo sapiens) (UniProt P17706); test: Inhibition of human N-terminal His6-tagged TCPTP catalytic domain (1 to 296 residues) expressed in Escherichia coli strain Rosetta2 (DE3) up to 500 uM using pNPP as substrate preincubated for 10 mins followed by substrate addition and measured after 10 mins by […]
T1 sequence (whole entry): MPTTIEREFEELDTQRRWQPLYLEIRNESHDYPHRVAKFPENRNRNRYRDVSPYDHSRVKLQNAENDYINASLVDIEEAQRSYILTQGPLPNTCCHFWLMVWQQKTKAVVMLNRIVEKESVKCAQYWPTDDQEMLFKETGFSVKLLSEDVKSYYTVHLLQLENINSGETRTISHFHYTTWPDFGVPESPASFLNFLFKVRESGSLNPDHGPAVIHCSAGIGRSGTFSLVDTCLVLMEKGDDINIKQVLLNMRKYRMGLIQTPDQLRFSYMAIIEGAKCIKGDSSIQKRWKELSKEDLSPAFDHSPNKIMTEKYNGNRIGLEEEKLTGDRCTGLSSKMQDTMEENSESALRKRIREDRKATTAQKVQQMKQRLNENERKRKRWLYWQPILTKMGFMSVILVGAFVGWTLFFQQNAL

[2] = target: T2, Tyrosine-protein phosphatase non-receptor type 1 (Homo sapiens) (UniProt P18031); test: Non-competitive inhibition of human N-terminal His6-tagged PTP1B catalytic domain (1 to 393 residues) expressed in Escherichia coli strain Rosetta2 (DE3) at 500 uM in presence of 4'-aminoxanilic acid by STD-NMR spectroscopic method
T2 sequence (whole entry): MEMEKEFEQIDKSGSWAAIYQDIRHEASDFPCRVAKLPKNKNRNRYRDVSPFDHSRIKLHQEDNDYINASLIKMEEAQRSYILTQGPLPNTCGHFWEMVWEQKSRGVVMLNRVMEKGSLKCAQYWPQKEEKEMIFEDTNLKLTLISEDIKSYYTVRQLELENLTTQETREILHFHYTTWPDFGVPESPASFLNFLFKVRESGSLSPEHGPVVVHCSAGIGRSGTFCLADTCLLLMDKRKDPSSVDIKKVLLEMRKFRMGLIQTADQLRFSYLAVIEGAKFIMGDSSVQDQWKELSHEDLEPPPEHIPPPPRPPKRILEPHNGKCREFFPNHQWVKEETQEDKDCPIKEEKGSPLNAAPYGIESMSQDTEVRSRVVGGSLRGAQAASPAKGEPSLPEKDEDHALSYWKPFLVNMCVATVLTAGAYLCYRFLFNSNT

[3] = target: Receptor-type tyrosine-protein phosphatase epsilon (Homo sapiens, UniProt P23469); test: Inhibition of human PTPRE (107 to 707 residues) expressed in Escherichia coli strain BL21(DE3) using DiFMUP as substrate preincubated for 10 mins followed by substrate addition and measured after 10 mins by fluorescence assay
Procedure, shortened: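 Selectivity panel on enzymes expressed in E. coli BL21(DE3), purified by nickel affinity then size exclusion. DiFMUP fluorescence assay run as for PTP1B/TCPTP, with per-enzyme conditions in a supplementary table; nonlinear regression for IC50; three independent experiments.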

[4] = target: T3, Tyrosine-protein phosphatase non-receptor type 1 (Homo sapiens, UniProt P18031); test: (§1) Inhibition of human N-terminal His6-tagged PTP1B catalytic domain (1 to 298 residues) expressed in Escherichia coli strain Rosetta2 (DE3) using DiFMUP as substrate preincubated for 10 mins followed by substrate addition and measured after 10 mins by fluorescence assay
T3 sequence (P18031 whole entry): T2 sequence (whole entry)
Procedure, shortened: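 Tag-cleaved, SEC-purified enzyme at 1 nM, preincubated 10 min with compound at 15 concentrations from 0–500 μM (5% DMSO final) in 25 mM Bis-Tris propane pH 7.5, 50 mM NaCl, 2 mM EDTA. DiFMUP added at each construct's Km (10, 7, 10, 9 μM for PTP1B1−298, PTP1B1−393, TCPTP1−296, TCPTP1−336). Read ex 358/em 455 nm continuously 10 min at 37 °C; triplicate; log(inhibitor)-response fit.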

Mus musculus [5] = test: Antiobesity activity in high fat diet-induced obese Ptpn2fl/fl null C57BL/6 mouse assessed as reduction in body weight at 100 ug/kg, ip for 10 consecutive days; assay type: functional, organism-based
Procedure, shortened: (§2)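 Male Ptpn1fl/fl, Ptpn2fl/fl or double-floxed mice: chow 8 weeks, then high-fat diet (45% energy from fat) 12 weeks. Bilateral intra-ARC stereotaxic injection of rAAV-CMV-Cre-GFP or rAAV-CMV-GFP, 100 nL/side. After 2 weeks recovery, vehicle or 100 μg/kg ip daily at 6 pm for 10 days; body weight tracked; two-way repeated-measures ANOVA with Tukey test; means ± SEM.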

Mus musculus [6] = test: Antiobesity activity in high fat diet-induced obese Ptpn1fl/fl null C57BL/6 mouse treated with rAAV-CMV-Cre-GFP for deletion of PTP1B and TCPTP assessed as reduction in body weight at 100 ug/kg, ip for 10 consecutive days; assay type: functional, organism-based
[7] = target: T2, Tyrosine-protein phosphatase non-receptor type 1 (Homo sapiens); test: Inhibition of human N-terminal His6-tagged PTP1B catalytic domain (1 to 393 residues) expressed in Escherichia coli strain Rosetta2 (DE3) using DiFMUP as substrate preincubated for 10 mins followed by substrate addition and measured after 10 mins in presence of 0.1 mg/ml BSA by fluorescence assay
Procedure, shortened: (§3)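 DiFMUP IC50 assay (1 nM enzyme, 10 min preincubation, substrate at Km, 37 °C, ex 358/em 455 nm), repeated as an aggregation check under three altered conditions: 10-fold enzyme (10 nM), 0.05% Tween 20, or 0.1 mg/mL BSA in buffer.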

[8] = target: T1, Tyrosine-protein phosphatase non-receptor type 2 (Homo sapiens); test: as §1, with “Non competitive inhibition” for “Inhibition”, “TCPTP” for “PTP1B”, “336” for “298”, “assay Michaelis-Menten plot analysis” for “assay”
Mus musculus [9] = test: Antiobesity activity in high fat diet-induced obese Ptpn1fl/fl null C57BL/6 mouse assessed as reduction in body weight at 100 ug/kg, ip for 10 consecutive days; assay type: functional, organism-based; procedure, shortened: as §2
[10] = target: T1, Tyrosine-protein phosphatase non-receptor type 2 (Homo sapiens); test: Inhibition of human N-terminal His6-tagged TCPTP catalytic domain (1 to 336 residues) expressed in Escherichia coli strain Rosetta2 (DE3) using DiFMUP as substrate preincubated for 10 mins followed by substrate addition and measured after 10 mins in presence of 0.05% Tween20 by fluorescence assay; procedure, shortened: as §3
[11] = target: T2, Tyrosine-protein phosphatase non-receptor type 1 (Homo sapiens); test: Covalent binding to human N-terminal His6-tagged PTP1B catalytic domain (1 to 298 residues) expressed in Escherichia coli strain Rosetta2 (DE3) by mass spectrometry
Procedure, shortened: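 PTP1B at 2 mg/mL incubated 30 min with or without compound (1:5, 2% DMSO) in 50 mM Tris-HCl pH 7.5, 75 mM NaCl; C4 ZipTip cleanup; MALDI-TOF in CHCA matrix.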

[12] = target: T1, Tyrosine-protein phosphatase non-receptor type 2 (Homo sapiens); test: Inhibition of human N-terminal His6-tagged TCPTP catalytic domain (1 to 336 residues) expressed in Escherichia coli strain Rosetta2 (DE3) up to 500 uM using pNPP as substrate preincubated for 10 mins followed by substrate addition and measured after 10 mins by […]

Sequence of Receptor-type tyrosine-protein phosphatase epsilon (P23469 whole entry, the tested form may be a part): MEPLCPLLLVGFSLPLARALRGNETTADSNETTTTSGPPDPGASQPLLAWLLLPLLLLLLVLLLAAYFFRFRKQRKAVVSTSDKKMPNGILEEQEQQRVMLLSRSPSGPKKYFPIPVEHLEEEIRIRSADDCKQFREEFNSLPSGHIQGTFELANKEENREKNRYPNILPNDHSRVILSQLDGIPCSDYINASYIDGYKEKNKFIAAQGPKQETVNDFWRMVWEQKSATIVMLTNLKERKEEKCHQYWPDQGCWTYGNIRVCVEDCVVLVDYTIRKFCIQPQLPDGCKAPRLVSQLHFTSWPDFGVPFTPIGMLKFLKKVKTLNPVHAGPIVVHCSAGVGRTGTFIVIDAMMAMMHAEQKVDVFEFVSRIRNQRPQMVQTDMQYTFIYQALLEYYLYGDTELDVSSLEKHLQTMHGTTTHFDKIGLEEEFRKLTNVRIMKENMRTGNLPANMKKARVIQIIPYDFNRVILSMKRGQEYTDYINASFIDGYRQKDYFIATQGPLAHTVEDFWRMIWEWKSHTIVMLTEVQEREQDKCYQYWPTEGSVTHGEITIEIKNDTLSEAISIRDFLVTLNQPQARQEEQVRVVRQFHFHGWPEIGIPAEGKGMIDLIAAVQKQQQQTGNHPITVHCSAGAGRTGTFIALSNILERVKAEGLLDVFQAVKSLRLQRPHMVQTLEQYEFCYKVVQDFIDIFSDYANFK

Question: For `CC1=C(O)C(=O)C=C2C1=CC=C1[C@@]2(C)CC[C@@]2(C)[C@@H]3C[C@](C)(C(=O)O)CC[C@]3(C)CC[C@]12C` [CELASTROL], which inhibition [1] is on record?
Answer: Active

Question: And the inhibition [2]?
Answer: Active

Question: And the IC50 [3]?
Answer: > 500 µM

Question: And the IC50 [4]?
Answer: 4.8 µM

Question: What about the Activity (Mus musculus [5]) of the same compound?
Answer: Active

Question: What about the Activity (Mus musculus [6]) of the same compound?
Answer: inactive

Question: What about the inhibition [7] of the same compound?
Answer: Active

Question: And the inhibition [8]?
Answer: Active

Question: What about the Activity (Mus musculus [9]) of the same compound?
Answer: Active

Question: And the inhibition [10]?
Answer: Active

Question: And the Activity [11]?
Answer: inactive

Question: What about the inhibition [12] of the same compound?
Answer: Active
